Laboratory results as given in PubChem BioAssay AID504543 (Southern Research Specialized Biocontainment Screening …, 2011).
Calls of active or inactive are those of the source.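 How the source made its calls: active means phage lysis blocked by at least 50% at any tested concentration; inactive means the rest.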

Tests used:
[1] = inhibitors of K1F phage lysis of E. coli UTI89, dose response, capsule biogenesis inhibitor project, strain UTI89, C7 control, set 2 (AID 504543); settings: E. coli UTI89 K1F phage lysis inhibition, OD600 3 h; at 300 µM (top of the series)
Procedure, shortened: (§1)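 System: Escherichia coli UTI89 (K1 capsule) plus phage-resistant kpsM mutant; Medium: LB broth, overnight cultures diluted 1:100; Timing: 1.25 h compound pre-incubation at 37 °C, 3 h phage exposure; Signal: OD600 absorbance; Control set: phage-resistant kpsM mutant and 1% DMSO vehicle wells.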

[2] = system: E. coli UTI89 K1F phage lysis inhibition, OD600 3 h; experiment: as above; settings: for CC50: measured here: cytotoxicity
Procedure, shortened: as §1

SMILES | inhibition of phage lysis [1] | CC50 [2] [µM] | IC50 [2] [µM]
COc1ccc(-c2cc(C(=O)O)c3ccccc3n2)cc1 | 1.1% (inactive) | 112 | 
CCN(CC)c1ccc2c(-c3ccc(S(=O)(=O)O)cc3S(=O)(=O)O)c3ccc(=[N+](CC)CC)cc-3oc2c1 | -8.77% (inactive) | < 2.35 | 
COc1cc(/C=N/N=C(N)N)ccc1OCc1ccccc1Cl | -29.8% (inactive) | 11.4 | 
O=C(Nc1cccc(C2=NCCN2)c1)Nc1cccc(C2=NCCN2)c1 | 14.2% (inactive) | 69.1 | 
N=C(N)SCCc1cccc(CCSC(=N)N)c1 |  | 181 | 135
O=C1c2c(O)ccc(O)c2C(=O)c2c(NCCNCCO)ccc(NCCNCCO)c21 |  | > 300 | 201
Cc1cccc(-c2cc(C(=O)O)c3ccccc3n2)c1 | -1.53% (inactive) | 138 | 
NC(N)=N/N=C/c1ccc(OCc2ccccc2)cc1 | -28.3% (inactive) | 9.38 | 
